Assay results from different studies.
Each line is one published result; the experiments were not run side by side.
Sample: plasma

SMILES	system	setting	measurement	value
C=CC(=O)NC1CCN(c2ncc3ncnc(Nc4ccc(Oc5ccc6c(c5)ncn6C)c(C)c4)c3n2)CC1	male human	intravenous, 100 µg, single dose, healthy volunteers	Vd	391 L
COc1ccc2c(c1)CN(C(=O)CCN1CCC(Cc3ccccc3)CC1)CC[S@@+]2[O-]	male human	intravenous, 0.4 mg/kg, healthy volunteers	Vd	46.3 L
C=CC(=O)N1C[C@H](Nc2ncnc3[nH]ccc23)CC[C@@H]1C	human	oral, 30 mg	Vd/F	183 L
OC[C@H]1O[C@@H](c2cc(Cc3ccc(C4CC4)cc3)c(Cl)c3c2CCO3)[C@H](O)[C@@H](O)[C@@H]1O	human	oral, 0.3 mg, single dose, fed	Vd/F	177 L
C[C@@H](Oc1ccc(S(C)(=O)=O)cc1C(=O)N1C[C@@H]2C[C@]2(c2cc(C(F)(F)F)on2)C1)C(F)(F)F	human	oral, 10 mg, single dose, fed	Vd/F	247 L
COc1ccc(F)cc1C(=O)NCc1ccc(-c2nn([C@@H](C)C(F)(F)F)c(N)c2C(N)=O)cc1	male human	intravenous, 22 µg	Vd	0.54 L/kg
CC(C)c1nc(N(C)S(C)(=O)=O)nc(-c2ccc(F)cc2)c1/C=C/[C@@H](O)C[C@@H](O)CC(=O)O	human	oral, 10 mg	Vd/F	8020 L
N#Cc1cccc(-c2ccc3ncc(-c4cc(F)cc(F)c4)c(N4CCC(N)CC4)c3c2)c1O	human	intravenous, 50 µg	Vd	220 L
